In ChEMBL document CHEMBL4673249, “Anticancer Effects of Honokiol via Mitochondrial Dysfunction Are Strongly Enhanced by the Mitochondria-Targeting Carrier Berberine” (J Med Chem, 2020):
Calls of active or inactive are those of the source. No cut-off for these calls is given here.

Tests used:
[1] = test system: HepG2; assay: Induction of morphological changes in human HepG2 cells assessed as accumulation of vacuoles at 3 uM after 24 hrs in presence of 3-MA by microscopic method; format: functional, cell-based
How it was run: (§1)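 HepG2 cells given 3 μM compound for 24 h with chloroquine (10 μM) or 3-methyladenine (1 mM). Vacuolization and viability examined, viability by MTT.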

[2] = Ratio of HN drug uptake to test compound drug uptake in human HepG2 cells mitochondria at 5 uM after 12 hrs by HPLC analysis; format: ADME; conditions: hepg2, 12 h
How it was run: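 HepG2 cells treated with 5 μM compound or honokiol for 12 h. Mitochondria isolated with a kit by centrifugation at 600g then 11000g, 4 °C, 10 min each. Whole-cell and mitochondrial drug measured by HPLC on a C18 column, methanol-0.1% acetic acid (80:20), at 265 nm (derivative) and 210 nm (honokiol). Run thrice.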

[3] = test system: HepG2; assay: Induction of apoptosis in human HepG2 cells assessed as necrotic cells at 1 uM after 24 hrs by annexin V/propidium iodide staining based flow cytometric analysis (reference value: 0.11%); format: functional
[4] = test system: A549; assay: Antiproliferative activity against human A549 cells assessed as reduction in cell viability after 48 hrs by MTT assay; format: functional, cell-based; conditions: A549, 48 h
How it was run: (§2)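 Cell lines grown at 37 °C in 5% CO2: A2780, A549, HL7702 and PC3 in RPMI 1640; HT29 in McCoy's 5A; HepG2 and PANC-1 in DMEM; all media with 10% FBS and penicillin/streptomycin. Cells seeded and left overnight, then exposed to compound for 48 h. MTT (5 mg/mL solution) added for 4 h at 37 °C, formazan dissolved in DMSO, absorbance read at 570 nm. IC50 taken from viability; run in triplicate.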

[5] = test system: HepG2; assay: Induction of autophagy in human HepG2 cells assessed as effect on P62 protein expression at 3 uM after 24 hrs by Western blot analysis; format: functional, cell-based
How it was run: (§3)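 HepG2 cells lysed in RIPA on ice for 20 min; protein measured by BCA. Lysates run on 10% SDS-PAGE and transferred to PVDF. Membranes blocked in 5% nonfat milk/TBST for 2 h, incubated with primary antibodies overnight at 4 °C, then HRP secondary antibody; bands detected by ECL.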

[6] = test system: HepG2; assay: Induction of morphological changes in human HepG2 cells assessed as accumulation of vacuoles at 3 uM after 24 hrs in presence of CQ by microscopic method; format: functional, cell-based; how it was run: as §1
[7] = test system: HepG2; assay: Induction of apoptosis in human HepG2 cells assessed as viable cells at 2 uM after 24 hrs by annexin V/propidium iodide staining based flow cytometric analysis (reference value: 95.3%); format: functional; conditions: read-out: Activity
[8] = test system: HepG2; assay: Induction of apoptosis in human HepG2 cells assessed as increase in cleaved-caspase 3 protein expression at 1 to 4 uM after 24 hrs by Western blot analysis; format: functional, cell-based; conditions: dose 1-4 µM; how it was run: as §3
[9] = test system: HepG2; assay: Induction of apoptosis in human HepG2 cells assessed as early apoptotic cells at 2 uM after 24 hrs by annexin V/propidium iodide staining based flow cytometric analysis (reference value: 1.29%); format: functional
[10] = test system: HepG2; assay: Induction of cell death in human HepG2 cells assessed as reduction in cell viability after 24 hrs in presence of z-VAD-fmk by MTT assay; format: functional, cell-based
How it was run: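 HepG2 cells pretreated with 20 μM z-VAD-fmk for 2 h, then exposed to a range of doses. Viability measured by MTT: 4 h at 37 °C, formazan in DMSO, absorbance at 570 nm.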

[11] = test system: HepG2; assay: Induction of apoptosis in human HepG2 cells assessed as accumulation of AIF in cytoplasm at 4 uM after 24 hrs by immunofluorescence assay; format: functional, cell-based
How it was run: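 HepG2 cells in glass-bottom dishes given 4 μM for 24 h. Fixed in methanol:acetone (1:1) for 10 min, blocked with 5% BSA for 1 h at room temperature. Anti-AIF antibody applied overnight at 4 °C, then Alexa Fluor 594 secondary; nuclei stained with DAPI. Imaged by confocal microscopy.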

[12] = test system: HepG2; assay: Induction of apoptosis in human HepG2 cells assessed as viable cells at 4 uM after 24 hrs by annexin V/propidium iodide staining based flow cytometric analysis (reference value: 95.3%); format: functional; conditions: read-out: Activity
[13] = test system: HepG2; assay: Induction of apoptosis in human HepG2 cells assessed as early apoptotic cells at 1 uM after 24 hrs by annexin V/propidium iodide staining based flow cytometric analysis (reference value: 1.29%); format: functional
[14] = test system: HepG2; assay: Induction of mitochondrial dysfunction in human HepG2 cells assessed as […] at 1 to 4 uM after 24 hrs by JC-1 staining based flow cytometric analysis; format: functional, cell-based; conditions: dose 1-4 µM
[15] = test system: HepG2; assay: Induction of apoptosis in human HepG2 cells assessed as early apoptotic cells at 4 uM after 24 hrs in presence of z-VAD-fmk by annexin V/propidium iodide staining based flow cytometric analysis (reference value: 0.86%); format: functional
[16] = test system: HepG2; assay: Induction of cell death in human HepG2 cells at 3 uM after 24 hrs in presence of CQ by MTT assay; format: functional, cell-based
How it was run: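 HepG2 cells given 3 μM for 24 h together with CQ (10 μM) or 3-MA (1 mM). Viability measured by MTT with absorbance read at 570 nm.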

[17] = test system: HepG2; assay: Induction of apoptosis in human HepG2 cells assessed as late apoptotic cells at 1 uM after 24 hrs by annexin V/propidium iodide staining based flow cytometric analysis (reference value: 3.22%); format: functional
[18] = test system: PANC-1; assay: Induction of morphological changes in human PANC-1 cells assessed as accumulation of cytoplasmic vacuoles at 4 uM after 24 hrs by optical microscopic method; format: functional, cell-based
How it was run: (§4)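 Cells grown at 37 °C, 5% CO2 in media with 10% FBS and penicillin/streptomycin, then treated with compound. Cytoplasmic vacuoles judged by optical microscopy. Time course at 4 μM, or 10 h exposure across increasing concentrations.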

[19] = test system: HepG2; assay: Induction of apoptosis in human HepG2 cells assessed as necrotic cells at 2 uM after 24 hrs by annexin V/propidium iodide staining based flow cytometric analysis (reference value: 0.11%); format: functional
[20] = test system: PC-3; assay: Induction of morphological changes in human PC3 cells assessed as accumulation of cytoplasmic vacuoles at 4 uM after 24 hrs by optical microscopic method; format: functional, cell-based; how it was run: as §4
[21] = Drug localization n human HepG2 cells mitochondria by MitoTracker staining based confocal microscopic analysis; format: ADME
How it was run: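 HepG2 cells in glass-bottom dishes were exposed to compound, then stained with 150 nM MitoTracker Red CMXRos for 20 min. Compound's own blue fluorescence imaged against the red mitochondrial signal by confocal microscopy.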

[22] = test system: HepG2; assay: Induction of apoptosis in human HepG2 cells assessed as necrotic cells at 4 uM after 24 hrs in presence of z-VAD-fmk by annexin V/propidium iodide staining based flow cytometric analysis (reference value: 0.12%); format: functional
[23] = test system: HepG2; assay: Induction of mitochondrial dysfunction in human HepG2 cells assessed as increase in MPTP opening at 1 to 4 uM after 24 hrs by JC-1 staining based flow cytometric analysis; format: functional, cell-based; conditions: dose 1-4 µM
[24] = test system: HepG2; assay: Induction of apoptosis in human HepG2 cells after 24 hrs by annexin V/propidium iodide staining based flow cytometric analysis; format: functional, cell-based; conditions: dose 1-4 µM
[25] = test system: HepG2; assay: Induction of apoptosis in human HepG2 cells assessed as increase in cleaved-caspase 9 protein expression at 1 to 4 uM after 24 hrs by Western blot analysis; format: functional, cell-based; conditions: dose 1-4 µM; how it was run: as §3
[26] = test system: PC-3; assay: Antiproliferative activity against human PC-3 cells assessed as reduction in cell viability after 48 hrs by MTT assay; format: functional, cell-based; conditions: PC-3, 48 h; how it was run: as §2

## C=CCc1ccc(O)c(-c2ccc(OCCCCCc3c4[n+](cc5c(OC)c(OC)ccc35)CCc3cc5c(cc3-4)OCO5)c(CC=C)c2)c1.[I-]
[1]
  Activity: Active
[2]
  Ratio: 3.7
[3]
  Activity: 0.2%
[4]
  IC50: 3000 nM
[5]
  Activity: inactive
[6]
  Activity: Active
[7]
  viability at 2 µM: 93.3%
[8]
  Activity: Active
[9]
  Activity: 3.03%
[10]
  Activity: Active
[11]
  Activity: Active
[12]
  viability at 4 µM: 73.3%
[13]
  Activity: 3.27%
[14]
  Activity: Active
[15]
  Activity: 6.59%
[16]
  Activity: Active
[17]
  Activity: 3.21%
[18]
  Activity: Active
[19]
  Activity: 0.13%
[20]
  Activity: Active
[21]
  Drug uptake: Active
[22]
  Activity: 0.57%
[23]
  Activity: Active
[24]
  Activity: Dose-dependent effect
[25]
  Activity: Active
[26]
  IC50: 2250 nM
